Data from ChEMBL document CHEMBL3734675, “Synthesis, antimycobacterial and antibacterial activity of fluoroquinolone derivatives containing an 3-alkoxyimino-4-(cyclopropylanimo)methylpyrrolidine moiety” (2015).
In brackets after ≈: the same amount, converted by molar mass.

Tests used:
Type in all cases: functional
Staphylococcus aureus [1] = test: Antibacterial activity against methicillin-resistant Staphylococcus aureus 14-5 after 18 to 24 hrs by two-fold serial dilution method
Method in brief: (§1)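 Agar media, standard twofold serial dilution. MIC is the lowest concentration giving complete inhibition of bacterial growth after incubation at 35 °C for 18–24 h. Ciprofloxacin and levofloxacin were run as comparators.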

[2] = test system: Staphylococcus epidermidis; test: Antibacterial activity against methicillin-resistant Staphylococcus epidermidis 14-21 after 18 to 24 hrs by two-fold serial dilution method; method in brief: as §1
Staphylococcus aureus [3] = test: Antibacterial activity against methicillin-sensitive Staphylococcus aureus 14-3 after 18 to 24 hrs by two-fold serial dilution method
Method in brief: (§2)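 Twofold serial dilution in agar media against Gram-positive and Gram-negative strains. Plates incubated at 35 °C for 18–24 h. MIC read as the lowest compound concentration giving complete inhibition of bacterial growth.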

Escherichia coli [4] = test: Antibacterial activity against Escherichia coli 14-2 after 18 to 24 hrs by two-fold serial dilution method; method in brief: as §2
Klebsiella pneumoniae [5] = test: Antibacterial activity against Klebsiella pneumoniae 14-4 after 18 to 24 hrs by two-fold serial dilution method; method in brief: as §2
Escherichia coli [6] = test: Antibacterial activity against Escherichia coli 14-1 after 18 to 24 hrs by two-fold serial dilution method; method in brief: as §2
Pseudomonas aeruginosa [7] = test: Antibacterial activity against Pseudomonas aeruginosa 14-16 after 18 to 24 hrs by two-fold serial dilution method; method in brief: as §2
Klebsiella pneumoniae [8] = test: Antibacterial activity against extended-spectrum beta-lactamase producing Klebsiella pneumoniae 14-18 after 18 to 24 hrs by two-fold serial dilution method; method in brief: as §2
Pseudomonas aeruginosa [9] = test: Antibacterial activity against Pseudomonas aeruginosa ATCC 27853 after 18 to 24 hrs by two-fold serial dilution method; method in brief: as §2
Klebsiella pneumoniae [10] = test: Antibacterial activity against Klebsiella pneumoniae 14-3 after 18 to 24 hrs by two-fold serial dilution method; method in brief: as §2
Staphylococcus aureus [11] = test: Antibacterial activity against Staphylococcus aureus CMCC 26003 after 18 to 24 hrs by two-fold serial dilution method; method in brief: as §2
Pseudomonas aeruginosa [12] = test: Antibacterial activity against Pseudomonas aeruginosa 14-14 after 18 to 24 hrs by two-fold serial dilution method; method in brief: as §2
Klebsiella pneumoniae [13] = test: Antibacterial activity against Klebsiella pneumoniae 14-1 after 18 to 24 hrs by two-fold serial dilution method; method in brief: as §2
[14] = test system: Staphylococcus epidermidis; test: Antibacterial activity against methicillin-resistant Staphylococcus epidermidis 14-37 after 18 to 24 hrs by two-fold serial dilution method; method in brief: as §1
Streptococcus pneumoniae = test: Antibacterial activity against methicillin-resistant Streptococcus pneumoniae ATCC 19615 after 18 to 24 hrs by two-fold serial dilution method; method in brief: as §1
Staphylococcus aureus [15] = test: Antibacterial activity against methicillin-resistant Staphylococcus aureus 14-4 after 18 to 24 hrs by two-fold serial dilution method; method in brief: as §1
[16] = test system: Staphylococcus epidermidis; test: Antibacterial activity against methicillin-resistant Staphylococcus epidermidis 14-22 after 18 to 24 hrs by two-fold serial dilution method; method in brief: as §1
Escherichia coli [17] = test: Antibacterial activity against extended-spectrum beta-lactamase producing Escherichia coli 14-1 after 18 to 24 hrs by two-fold serial dilution method; method in brief: as §2
Enterococcus faecium [18] = test: Antibacterial activity against Enterococcus faecium 14-2 after 18 to 24 hrs by two-fold serial dilution method; method in brief: as §2
Staphylococcus aureus [19] = test: Antibacterial activity against methicillin-sensitive Staphylococcus aureus 14-1 after 18 to 24 hrs by two-fold serial dilution method; method in brief: as §2
Pseudomonas aeruginosa [20] = test: Antibacterial activity against Pseudomonas aeruginosa 14-9 after 18 to 24 hrs by two-fold serial dilution method; method in brief: as §2
[21] = test system: Staphylococcus epidermidis; test: Antibacterial activity against methicillin-resistant Staphylococcus epidermidis 14-39 after 18 to 24 hrs by two-fold serial dilution method; method in brief: as §1
Pseudomonas aeruginosa [22] = test: Antibacterial activity against Pseudomonas aeruginosa 14-15 after 18 to 24 hrs by two-fold serial dilution method; method in brief: as §2
[23] = test system: Staphylococcus epidermidis; test: Antibacterial activity against methicillin-sensitive Staphylococcus epidermidis 14-2 after 18 to 24 hrs by two-fold serial dilution method; method in brief: as §2
Klebsiella pneumoniae [24] = test: Antibacterial activity against extended-spectrum beta-lactamase producing Klebsiella pneumoniae 14-19 after 18 to 24 hrs by two-fold serial dilution method; method in brief: as §2
Enterococcus faecium [25] = test: Antibacterial activity against Enterococcus faecium 14-5 after 18 to 24 hrs by two-fold serial dilution method; method in brief: as §2
Enterococcus faecalis [26] = test: Antibacterial activity against Enterococcus faecalis 14-2 after 18 to 24 hrs by two-fold serial dilution method; method in brief: as §2
Klebsiella pneumoniae [27] = test: Antibacterial activity against extended-spectrum beta-lactamase producing Klebsiella pneumoniae 14-17 after 18 to 24 hrs by two-fold serial dilution method; method in brief: as §2
Escherichia coli [28] = test: Antibacterial activity against Escherichia coli ATCC 25922 after 18 to 24 hrs by two-fold serial dilution method; method in brief: as §2
[29] = test system: Mycobacterium tuberculosis; test: Antimycobacterial activity against Mycobacterium tuberculosis H37Rv ATCC 27294 incubated for 7 days by microplate Alamar Blue assay; conditions: H37Rv ATCC 27294, 168 h
Method in brief: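 Fluorescence read-out. MIC is the lowest concentration that reduces fluorescence by at least 90% relative to the mean of replicate bacterium-only controls. Isoniazid and rifampicin were included as reference drugs.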

Escherichia coli [30] = test: Antibacterial activity against extended-spectrum beta-lactamase producing Escherichia coli 14-2 after 18 to 24 hrs by two-fold serial dilution method; method in brief: as §2
Klebsiella pneumoniae [31] = test: Antibacterial activity against Klebsiella pneumoniae 14-2 after 18 to 24 hrs by two-fold serial dilution method; method in brief: as §2
Staphylococcus aureus [32] = test: Antibacterial activity against methicillin-sensitive Staphylococcus aureus 14-4 after 18 to 24 hrs by two-fold serial dilution method; method in brief: as §2
Enterococcus faecalis [33] = test: Antibacterial activity against Enterococcus faecalis 14-1 after 18 to 24 hrs by two-fold serial dilution method; method in brief: as §2
Enterococcus faecium [34] = test: Antibacterial activity against Enterococcus faecium 14-6 after 18 to 24 hrs by two-fold serial dilution method; method in brief: as §2

`CO/N=C1/CN(c2nc3c(cc2F)c(=O)c(C(=O)O)cn3-c2nc(N)c(F)cc2F)CC1CNC1CC1` (stereo not given) was tested, and the MIC (Staphylococcus aureus [1]) was 16 µg/mL (≈ 30.9 µM), the MIC [2] was 64 µg/mL (≈ 124 µM) and the MIC (Staphylococcus aureus [3]) was 16 µg/mL (≈ 30.9 µM). The MIC (Escherichia coli [4]) was over 128 µg/mL, the MIC (Klebsiella pneumoniae [5]) was over 128 µg/mL and the MIC (Escherichia coli [6]) was over 128 µg/mL. For the same molecule, the MIC (Pseudomonas aeruginosa [7]) was 64 µg/mL (≈ 124 µM), the MIC (Klebsiella pneumoniae [8]) was 64 µg/mL (≈ 124 µM) and the MIC (Pseudomonas aeruginosa [9]) was 16 µg/mL (≈ 30.9 µM). For the same molecule, the MIC (Klebsiella pneumoniae [10]) was over 128 µg/mL, the MIC (Staphylococcus aureus [11]) was 0.25 µg/mL (≈ 0.483 µM) and the MIC (Pseudomonas aeruginosa [12]) was 128 µg/mL (≈ 247 µM). It also gave an MIC (Klebsiella pneumoniae [13]) of 32 µg/mL (≈ 61.8 µM), an MIC [14] of 64 µg/mL (≈ 124 µM) and an MIC (Streptococcus pneumoniae) of 32 µg/mL (≈ 61.8 µM). It also gave an MIC (Staphylococcus aureus [15]) of 64 µg/mL (≈ 124 µM), an MIC [16] of 32 µg/mL (≈ 61.8 µM) and an MIC (Escherichia coli [17]) of 16 µg/mL (≈ 30.9 µM). For the same molecule, the MIC (Enterococcus faecium [18]) was 32 µg/mL (≈ 61.8 µM), the MIC (Staphylococcus aureus [19]) was 16 µg/mL (≈ 30.9 µM) and the MIC (Pseudomonas aeruginosa [20]) was 32 µg/mL (≈ 61.8 µM). It also gave an MIC [21] of 16 µg/mL (≈ 30.9 µM), an MIC (Pseudomonas aeruginosa [22]) of 128 µg/mL (≈ 247 µM) and an MIC [23] of 128 µg/mL (≈ 247 µM). The MIC (Klebsiella pneumoniae [24]) was 64 µg/mL (≈ 124 µM), the MIC (Enterococcus faecium [25]) was 16 µg/mL (≈ 30.9 µM) and the MIC (Enterococcus faecalis [26]) was 4 µg/mL (≈ 7.73 µM). It also gave an MIC (Klebsiella pneumoniae [27]) of 64 µg/mL (≈ 124 µM), an MIC (Escherichia coli [28]) of 4 µg/mL (≈ 7.73 µM) and an MIC90 [29] of 24.3 µg/mL (≈ 46.9 µM). The MIC (Escherichia coli [30]) was over 128 µg/mL, the MIC (Klebsiella pneumoniae [31]) was 32 µg/mL (≈ 61.8 µM) and the MIC (Staphylococcus aureus [32]) was 16 µg/mL (≈ 30.9 µM). It also gave an MIC (Enterococcus faecalis [33]) of 16 µg/mL (≈ 30.9 µM) and an MIC (Enterococcus faecium [34]) of 32 µg/mL (≈ 61.8 µM).
`CCO/N=C1/CN(c2nc3c(cc2F)c(=O)c(C(=O)O)cn3-c2nc(N)c(F)cc2F)CC1CNC1CC1` (stereo not given) showed an MIC (Staphylococcus aureus [1]) of 8 µg/mL (≈ 15.1 µM), an MIC [2] of 128 µg/mL (≈ 241 µM) and an MIC (Staphylococcus aureus [3]) of 32 µg/mL (≈ 60.2 µM). It also gave an MIC (Escherichia coli [4]) of over 128 µg/mL, an MIC (Klebsiella pneumoniae [5]) of over 128 µg/mL and an MIC (Escherichia coli [6]) of over 128 µg/mL. For the same molecule, the MIC (Pseudomonas aeruginosa [7]) was 128 µg/mL (≈ 241 µM), the MIC (Klebsiella pneumoniae [8]) was 128 µg/mL (≈ 241 µM) and the MIC (Pseudomonas aeruginosa [9]) was 32 µg/mL (≈ 60.2 µM). It also gave an MIC (Klebsiella pneumoniae [10]) of 128 µg/mL (≈ 241 µM), an MIC (Staphylococcus aureus [11]) of 0.125 µg/mL (≈ 0.235 µM) and an MIC (Pseudomonas aeruginosa [12]) of 128 µg/mL (≈ 241 µM). The MIC (Klebsiella pneumoniae [13]) was 64 µg/mL (≈ 120 µM), the MIC [14] was 64 µg/mL (≈ 120 µM) and the MIC (Streptococcus pneumoniae) was 16 µg/mL (≈ 30.1 µM). It also gave an MIC (Staphylococcus aureus [15]) of 64 µg/mL (≈ 120 µM), an MIC [16] of 32 µg/mL (≈ 60.2 µM) and an MIC (Escherichia coli [17]) of 32 µg/mL (≈ 60.2 µM). For the same molecule, the MIC (Enterococcus faecium [18]) was 64 µg/mL (≈ 120 µM), the MIC (Staphylococcus aureus [19]) was 16 µg/mL (≈ 30.1 µM) and the MIC (Pseudomonas aeruginosa [20]) was 32 µg/mL (≈ 60.2 µM). For the same molecule, the MIC [21] was 64 µg/mL (≈ 120 µM), the MIC (Pseudomonas aeruginosa [22]) was 128 µg/mL (≈ 241 µM) and the MIC [23] was over 128 µg/mL. It also gave an MIC (Klebsiella pneumoniae [24]) of 128 µg/mL (≈ 241 µM), an MIC (Enterococcus faecium [25]) of 32 µg/mL (≈ 60.2 µM) and an MIC (Enterococcus faecalis [26]) of 4 µg/mL (≈ 7.53 µM). The MIC (Klebsiella pneumoniae [27]) was 128 µg/mL (≈ 241 µM), the MIC (Escherichia coli [28]) was 4 µg/mL (≈ 7.53 µM) and the MIC90 [29] was 22 µg/mL (≈ 41.4 µM). The MIC (Escherichia coli [30]) was over 128 µg/mL, the MIC (Klebsiella pneumoniae [31]) was 64 µg/mL (≈ 120 µM) and the MIC (Staphylococcus aureus [32]) was 32 µg/mL (≈ 60.2 µM). For the same molecule, the MIC (Enterococcus faecalis [33]) was 128 µg/mL (≈ 241 µM) and the MIC (Enterococcus faecium [34]) was 128 µg/mL (≈ 241 µM).
